Data taken from ChEMBL document CHEMBL1122935, “3-(1-Indolinyl)benzylamines: a new class of analgesic agents” (J Med Chem, 1985).

Assays:
Mus musculus [1] = assay: Inhibition of PQW-writhing in mice on subcutaneous administration at dose 10 mg/kg; Moderate activity in the range of 35-69%.; type: functional; settings: sc
Mus musculus [2] = assay: inhibition of PQW-writhing in mice on subcutaneous administration at dose 10 mg/kg. compound showed moderate activity in the range of 35-69%.; type: functional; settings: sc
Mus musculus [3] = assay: inhibition of PQW-writhing in mice on subcutaneous administration at dose 10 mg/kg. compound showed slight activity in the range of 10-34%,; type: functional; settings: sc
Mus musculus [4] = assay: Inhibition of PQW-writhing in mice on subcutaneous administration at dose 10 mg/kg; type: functional; settings: sc
Rattus norvegicus [5] = species: Rattus norvegicus; assay: The analgesic activity by D'Armour-Smith tail-flick assay in rats.; type: functional
Summary of the method: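 Rat tail-flick test. Compound was given sc in distilled water at 4, 8, 16 and 32 mg/kg, and percent analgesic activity was recorded at each dose. ED50 was calculated by Litchfield-Wilcoxon analysis with 95% confidence limits.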

[6] = Compound was tested for the approximate analgesic lethal dose (ALD50) on rats; type: ADME, organism-based; settings: rat, in vivo; read-out: ALD50
Rattus norvegicus [7] = assay: (§1) Oral anti-writhing activity at a dose of 25 mg/kg administered perorally in PQW assay; type: functional
Summary of the method: (§2)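 Mouse phenylquinone writhing assay with the compound given orally at 25 mg/kg. Writhing was induced with 0.125% phenyl-p-benzoquinone in 5% aqueous ethanol, 10 mL/kg ip. Writhes were counted over 10 min after a 5-min wait, and percent inhibition was calculated against vehicle-treated controls.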

Mus musculus [8] = assay: as §1; type: functional; summary of the method: as §2
Mus musculus [9] = assay: Inhibition of PQW-writhing in mice on subcutaneous administration at dose 10 mg/kg; Slight activity in the range of 10-34%; type: functional; settings: sc
Mus musculus [10] = assay: Inhibition of PQW-writhing in mice on subcutaneous administration at dose 25 mg/kg; Range of inhibition 35-69% (moderate activity); type: functional; settings: sc
Mus musculus [11] = assay: Inhibition of PQW-writhing in mice on subcutaneous administration at dose 10 mg/kg. compound showed 10-34% inhibition (slight activity); type: functional; settings: sc
Mus musculus [12] = assay: inhibition of PQW-writhing in mice on subcutaneous administration at dose 10 mg/kg. compound showed slight activity in the range of 10-34%; type: functional; settings: sc

NCc1cccc(CN2CCc3ccccc32)c1
inhibition in vivo at 10 mg/kg (Mus musculus [1]): 69%

COc1ccc2c(ccn2-c2cccc(CN)c2)c1
inhibition in vivo at 10 mg/kg (Mus musculus [2]): 69%

O=C(Cc1ccccc1)NCc1cccc(N2CCc3ccccc32)c1
inhibition in vivo at 10 mg/kg (Mus musculus [2]): 69%

CCOC(=O)NCc1cccc(N2CCc3ccccc32)c1
inhibition in vivo at 10 mg/kg (Mus musculus [3]): 34%

COc1ccc2c(c1)CCN2c1cccc(CN)c1
inhibition in vivo at 10 mg/kg (Mus musculus [2]): 69%

NCc1cccc(N2CCc3ccccc32)c1
ED50 (Mus musculus [4]): 4.2 mg/kg | ED50 (Rattus norvegicus [5]): 27 mg/kg | LD50 [6]: > 100 mg/kg | inhibition in vivo at 25 mg/kg (Rattus norvegicus [7]): 19% | inhibition in vivo at 25 mg/kg (Mus musculus [8]): 36%

COc1ccc2c(c1)CCN2Cc1cccc(CN)c1
inhibition in vivo at 10 mg/kg (Mus musculus [9]): 34%

NCc1cccc(CN2CCc3cc(Cl)ccc32)c1
ED50 (Mus musculus [4]): 20.2 mg/kg

NCc1cccc(N2CCc3cc(Cl)ccc32)c1
ED50 (Mus musculus [4]): 4.2 mg/kg

NCc1ccccc1N1CCc2ccccc21
ED50 (Mus musculus [4]): 14.1 mg/kg

CN(C)Cc1cccc(N2CCc3ccccc32)c1
inhibition in vivo at 10 mg/kg (Mus musculus [3]): 34%

Nc1ccccc1N1CCc2ccccc21
inhibition in vivo at 25 mg/kg (Mus musculus [10]): 43%

c1cc(CNCC2CC2)cc(N2CCc3ccccc32)c1
inhibition in vivo at 10 mg/kg (Mus musculus [2]): 69%

CC(N)c1cccc(N2CCc3ccccc32)c1 (centres undefined)
inhibition in vivo at 10 mg/kg (Mus musculus [2]): 69%

NCCc1cccc(N2CCc3ccccc32)c1
inhibition in vivo at 10 mg/kg (Mus musculus [2]): 69%

CNCc1cccc(N2CCc3ccccc32)c1
inhibition in vivo at 10 mg/kg (Mus musculus [3]): 34%

NCc1ccc(N2CCc3ccccc32)cc1
inhibition in vivo at 10 mg/kg (Mus musculus [11]): 34%

NCc1cccc(-n2ccc3ccccc32)c1
ED50 (Mus musculus [4]): 19.1 mg/kg

O=C(NCc1cccc(N2CCc3ccccc32)c1)C1CC1
inhibition in vivo at 10 mg/kg (Mus musculus [2]): 69%

c1ccc(CCNCc2cccc(N3CCc4ccccc43)c2)cc1
inhibition in vivo at 10 mg/kg (Mus musculus [3]): 34%

NCc1cccc(-n2ccc3cc(Cl)ccc32)c1
inhibition in vivo at 10 mg/kg (Mus musculus [12]): 34%

NC(c1ccccc1)c1cccc(N2CCc3ccccc32)c1 (centres undefined)
inhibition in vivo at 10 mg/kg (Mus musculus [2]): 69%

CC(C)=CCN1CC[C@]2(C)c3cc(O)ccc3C[C@H]1[C@H]2C [(+)-PENTAZOCINE]
ED50 (Mus musculus [4]): 2.3 mg/kg | ED50 (Rattus norvegicus [5]): 14.6 mg/kg

CCC(=O)O[C@](Cc1ccccc1)(c1ccccc1)[C@H](C)CN(C)C [PROPOXYPHENE]
ED50 (Mus musculus [4]): 3.9 mg/kg
